PKA-R1A activ: activators of PKA-R1A holoenzyme, primary screen, biochemical, fluorescence polarization, Cy5-IP20, bovine R1A, mouse PKAc; PKA-R1A dissociation; scaled: DMSO 0%, 113 µM cGMP 100%; actives 0.083% (n = 340,000); activation, % at 11.4 µM; AID 504707, 2011; cAMP-dependent protein kinase type I-alpha regulatory subunit (Bos taurus) + …;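 active = percent activation above the mean of all tested compounds plus 3 SD, cut at about 19% in these data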;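 also: higher means more PKAc released from R1A so a rise in polarization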
Rev-erbA mod: modulators of Rev-erb alpha DNA binding, primary screen, biochemical, FITC-DNA, fluorescence polarization, uHTS | Nuclear receptor subfamily 1 group D member 1 (Homo sapiens), P20393 | Rev-erbα–FITC-DNA binding, 90 min | activity, % at 10 µM | actives 0.79% (n = 370,000);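 active = activity above about 14%, limit read from the data; passing the limit was not always enough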;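 also: 0% = DMSO wells with 35 nM protein and 100% = DMSO wells with 750 nM protein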
PG9 Ab binder: binders of HIV-1 gp120 antibody PG9, primary screen, biochemical, TR-FRET. AID 624416, 2012. actives 0.43% (n = 360,000). TR-FRET gp120-PG9 antibody binding. inhibition, % at 6.7 µM; in the data active = inhibition above about 8.5%
PKA-R2B act: activators of PKA-R2B holoenzyme, primary screen, biochemical, fluorescence polarization, Cy5-IP20, human; activation, % at 11.4 µM; cAMP-dependent protein kinase catalytic subunit beta (Homo sapiens) + cAMP-dependent …; actives 0.079% (n = 340,000); PKA-R2B holoenzyme dissociation; R2B truncated from residue 108, S112A mutant; 0% DMSO only, 100% 113 µM cGMP;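 active = activation above a cutoff set at the mean over all compounds plus 3 SD, cut at about 18% in these data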;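 also: higher means more holoenzyme dissociation and a rise in polarization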
NR2E3 ag-1: NR2E3 agonists in two-hybrid cells, primary screen, cell-based, luminescence, CHO-S, Gal4-NCOR/VP16-NR2E3; Photoreceptor-specific nuclear receptor (Homo sapiens), Q9Y5X4; inhibition of corepressor binding, % at 3.98 µM; actives 0.35% (n = 360,000); AID 602229, 2012; luciferase;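 active = inhibition above the mean of all tested compounds plus 3 SD, cut at about 70% in these data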;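 also: 0% = DMSO with NR2E3 transfected cells and 100% = cells lacking NR2E3 construct; higher means lower luciferase signal from less NR2E3 corepressor binding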
Target sequence (Q9Y5X4 whole entry, looked up, the tested form may be a part): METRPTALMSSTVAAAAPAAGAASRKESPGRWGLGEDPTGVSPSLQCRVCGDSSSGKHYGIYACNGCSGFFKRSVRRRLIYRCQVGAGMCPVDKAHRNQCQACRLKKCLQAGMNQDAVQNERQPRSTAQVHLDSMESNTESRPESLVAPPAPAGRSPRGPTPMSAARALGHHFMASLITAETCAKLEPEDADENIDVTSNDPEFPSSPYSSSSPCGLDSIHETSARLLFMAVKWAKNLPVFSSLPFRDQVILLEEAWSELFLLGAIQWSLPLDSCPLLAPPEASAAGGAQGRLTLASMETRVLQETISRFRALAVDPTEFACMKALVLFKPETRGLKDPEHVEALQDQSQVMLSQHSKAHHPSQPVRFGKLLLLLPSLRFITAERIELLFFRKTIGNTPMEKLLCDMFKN
NR2E3 ag-2: inhibitors of NR2E3-RetCOR corepressor binding, primary screen, NR2E3 agonist project, biochemical, TR-FRET, GST-NR2E3, biotin-RetCOR | AID 2300, 2010 | actives 0.12% (n = 320,000) | 1536-well | inhibition of corepressor binding, % at 4.78 µM | Photoreceptor-specific nuclear receptor (Homo sapiens), Q9Y5X4;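 active = percent inhibition above the cutoff of mean plus 3 SD of all tested compounds, set per screening campaign, cut at about 20% in these data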;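 also: 0% = DMSO wells and 100% = biotin wells as full block of FRET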
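Material: NR2E3–RetCOR corepressor complex / Amount: 1.35 nM GST-NR2E3 / Medium: Tris pH 7.5 / Compound: single nominal compound dose of 4.8 µM / Incubation: 5 h at 4 °C / Technique: TR-FRET, Eu(K)-anti-GST donor, streptavidin-D2 acceptor, ex 340, em 617/671 nm / Read-out basis: percent loss of FRET ratio relative to control wells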
NR2E3 ag confirm: NR2E3 agonist confirmation in cells, cell-based, luminescence, CHO-S two-hybrid | shares compounds with NR2E3 ag-1 | CHO-S mammalian two-hybrid NR2E3-NCOR, luciferase luminescence | inhibition, % at 3.98 µM | actives 51% (n = 2,300) | AID 624378, 2012;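 active = average inhibition above a cutoff equal to the mean inhibition of all tested compounds plus one SD, cut at about 70% in these data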;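 also: 0% = DMSO in NR2E3 cells and 100% = DMSO in cells lacking NR2E3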
VP16 counter: GAL4-VP16 reporter modulators, confirmation, counter-screen for NR2E3 agonist project, cell-based, luminescence, CHO-S, high throughput | inhibition, % at 3.98 µM | CHO-S GAL4-VP16 luciferase reporter | AID 624379, 2012 | actives 29% (n = 2,300) | shares compounds with NR2E3 ag-1;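 active = mean inhibition above a cutoff equal to the average over all tested compounds plus one standard deviation, cut at about 70% in these data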;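 also: luciferase from a UAS reporter driven by GAL4-VP16 transactivation; 0% = DMSO with VP16-transfected cells and 100% = DMSO with cells lacking VP16; higher means less reporter light so more repression of VP16 activity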
* hit, by the source's call; . = not tested or not shown. Hits are enriched below; roughly 1.6% of the tested compounds scored in any of these assays.

SMILES	PKA-R1A activ	Rev-erbA mod	PG9 Ab binder	PKA-R2B act	NR2E3 ag-1	NR2E3 ag-2	NR2E3 ag confirm	VP16 counter
c1ccc(CNc2nc(NCCc3ccncc3)c3sccc3n2)cc1	.	-1	0	.	81*	.	52	55
CC1=C/C(=N\NC(=S)Nc2cccnc2)CC(C)(C)C1	7	-2	0	-7	80*	.	-25	1
S=C(NCc1ccccc1)Nc1cccc2cnccc12	1	2	-2	-3	66	-1	78*	60
Cc1ccc(-c2csc(N3CCC(NS(=O)(=O)c4ccc5c(c4)OCCO5)CC3)n2)cc1	-2	1	-1	5	89*	0	99*	89*
CCN(CC(=O)Nc1ccc(NC(C)=O)cc1)C(=O)C1(c2ccc(Cl)cc2)CCC1	2	4	-2	2	48	.	39	-4
O=S(=O)(Nc1ccc2c(c1)OCCO2)c1cccc2nsnc12	-5	4	-1	10	52	5	-2	-7
N=C1SCC(=O)N1c1ncc(Cc2ccc(F)cc2)s1	-22	-2	0	-3	97*	-2	57	22
O=C(/C=C(\Nc1cc(Cl)c(Cl)c(Cl)c1)c1ccccc1)c1ccccc1	.	-2	-2	.	.	.	.	.
Cc1ccc(S(=O)(=O)Nc2nc3ccccc3nc2NCc2ccco2)cc1	8	-3	0	-13	-74	6	.	.
COc1cccc(OC)c1C(=O)N=c1sc2cc(S(C)(=O)=O)ccc2n1C	-8	1	1	3	-16	0	.	.
COC(=O)C1=C(C)N(Cc2cccc(C(F)(F)F)c2)C(=NCC2CC2)NC1c1cccc(C(F)(F)F)c1 (configuration not stated)	.	0	0	.	.	.	.	.
Cc1nc(NCCc2ccccc2)c2oc3ccccc3c2n1	6	3	-1	2	72*	1	91*	76*
O=C1c2cccc3cccc(c23)C(=O)N1OS(=O)(=O)c1ccc(Br)cc1	-8	21	-2	2	-23	1	.	.
O=C(NCC1CCN(C(=O)C(=O)c2cccs2)CC1)c1cccnc1	.	-3	1	.	.	.	.	.
c1csc(CCNc2ncnc3sc4c(c23)CCC4)c1	-5	3	-2	-7	93*	0	98*	87*
Nc1ccc(Br)cc1-c1nc2ccccc2[nH]c1=O	11	-7	1	3	62	1	91*	77*
CN1CCc2c(sc(NC(=O)c3ccc([N+](=O)[O-])o3)c2C(N)=O)C1	-3	-1	-20	8	57	-5	49	40
CC(=C\c1ccccc1)/C=C1/SC(=O)N(CCCC(=O)Nc2ccc(C(=O)O)cc2)C1=O	-4	-3	-1	-5	73*	2	10	76*
CC(C)C[C@@H]1NC(=O)[C@H]2C[C@@]3(C)c4ccccc4N[C@H]3N2C1=O	.	-4	.	.	.	.	.	.

High-throughput results as filed in PubChem.
